From ChEMBL document CHEMBL1153740, “Quassinoids from Eurycoma longifolia” (J Nat Prod, 2009)

System: HT-1080
Assay: Cytotoxicity against human HT1080 cells after 72 hrs by MTT assay
Assay type: functional, cell-based
Conditions: HT-1080, 72 h
Outline: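 HT-1080 human fibrosarcoma cells, harvested in exponential growth, seeded at 2 × 10^3 cells/well and left 24 h at 37 °C in humidified 5% CO2 to attach. Exposed to varying concentrations of test compounds in medium for 72 h. MTT (0.5 mg/mL) added for 2 h, formazan extracted with DMSO, absorbance read at 550 nm. Viability and IC50 taken from means of three wells.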

SMILES: CC1=CC(=O)[C@@H](O)[C@@]2(C)[C@H]1[C@@H](O)[C@H]1OC(=O)[C@H](O)[C@@]3(O)[C@@H](C)[C@@H](O)[C@H](O)[C@H]2[C@@]13C
- IC50: 90 µM

SMILES: C[C@H]1[C@H]2OC(=O)[C@@H]1[C@]1(C)C(=O)C=C3[C@@](C)([C@H]1[C@H]2O)[C@H](O)[C@@H](O)[C@H]1O[C@@]31C
- IC50: > 100 µM

SMILES: CC1=CC(=O)[C@@H](O)[C@@]2(C)[C@H]1CC(=O)[C@@]1(C)[C@H]3C(=O)O[C@H]([C@@H]3C)[C@H](O)[C@@H]12 [EURYCOMALACTONE]
- IC50: 0.98 µM

SMILES: CC1=C[C@H](O)[C@@H](O)[C@@]2(C)C1=CC(=O)[C@]1(C)[C@@H]2[C@@H](O)[C@@H]2OC(=O)[C@H]1[C@H]2C [EURYCOMALIDE B]
- IC50: 39 µM

SMILES: COc1cccc2c1C(=O)c1c(O)c3c(c(O)c1C2=O)C[C@@](O)(C(=O)CO)C[C@@H]3O[C@H]1C[C@H](N)[C@H](O)[C@H](C)O1 [DOXORUBICIN]
- IC50: 0.53 µM

SMILES: C=C1C[C@H](O)[C@@H](O)[C@@]2(C)[C@H]1CC(=O)[C@@]1(C)[C@H]3C(=O)O[C@H]([C@@H]3C)[C@H](O)[C@@H]12
- IC50: 45 µM

SMILES: CC1=CC(=O)[C@]2(C)[C@H]3[C@@H](O)[C@@H]4OC(=O)[C@@H]([C@H]4C)[C@]3(C)C(=O)C[C@@H]12 [LAURYCOLACTONE A]
- IC50: > 100 µM

SMILES: CC1=CC(=O)[C@@H](O)[C@@]2(C)C1=CC(=O)[C@]1(C)[C@@H]2[C@@H](O)[C@@H]2OC(=O)[C@H]1[C@H]2C
- IC50: 5.3 µM

SMILES: CC1=CC(=O)[C@@]2(C)C1=CC(=O)[C@]1(C)[C@@H]2[C@@H](O)[C@@H]2OC(=O)[C@H]1[C@H]2C [LAURYCOLACTONE B]
- IC50: > 100 µM

SMILES: C[C@H]1[C@H]2OC(=O)[C@@H]1[C@]1(C)C(=O)C=C3C4(C)OC4C(=O)[C@@H](O)[C@]3(C)[C@H]1[C@H]2O (stereo partly drawn)
- IC50: > 100 µM

SMILES: CC1=CC(=O)[C@@H](O)[C@@]2(C)[C@H]1[C@@H](O)[C@H]1OC(=O)C3[C@@H](C)[C@H](O)[C@H](O)[C@H]2[C@]31C (stereo partly drawn) [LONGILACTONE]
- IC50: 19 µM

SMILES: CC1=C2C(=O)[C@H](O)[C@]3(C)[C@H]([C@@H](O)[C@@H]4OC(=O)[C@H]3[C@H]4C)[C@@]2(C)[C@H](O)[C@@H](O)C1
- IC50: > 100 µM

SMILES: CC1=C[C@H](O)[C@@H](O)[C@@]2(C)[C@H]1CC(=O)[C@@]1(C)[C@H]3C(=O)O[C@H]([C@@H]3C)[C@H](O)[C@@H]12 [EURYCOLACTONE E]
- IC50: 7.3 µM

SMILES: CC1=CC(=O)[C@@H](O)[C@]2(C)[C@H]3[C@]4(O)OC[C@@]35[C@@H](C[C@@H]12)OC(=O)[C@H](O)[C@]5(O)[C@@H](C)[C@H]4O
- IC50: 90 µM

SMILES: CC1=CC(=O)[C@@H](O)[C@]2(C)[C@H]3[C@@H](O)[C@H](O)[C@H](C)[C@]4(O)[C@@H](O)C(=O)O[C@H](C[C@@H]12)[C@]34C
- IC50: 1.1 µM

SMILES: O=c1[nH]cc(F)c(=O)[nH]1 [FLUOROURACIL]
- IC50: 5.2 µM

SMILES: CC1=CC(=O)[C@@H](O)[C@]2(C)[C@H]3[C@@H](O)[C@@H]4OC(=O)[C@@H]([C@H]4C)[C@]3(C)C(=O)C[C@@]12O
- IC50: 8.8 µM

SMILES: CC1=CC(=O)O[C@@H]1[C@@]1(C)C[C@H]2OC(=O)[C@H](O)[C@@]3(O)[C@@H](C)[C@@H](O)[C@@]4(O)OC[C@]23[C@@H]14
- IC50: > 100 µM

SMILES: CC1=CC(=O)[C@@H](O)[C@]2(C)[C@H]3[C@@H](O)[C@@H]4OC(=O)[C@@H]([C@H]4C)[C@]3(C)[C@H](O)C[C@@H]12
- IC50: 6.2 µM

SMILES: C[C@H]1[C@H]2OC(=O)[C@@H]1[C@]1(C)C(=O)C=C3[C@H](C)C[C@H](O)[C@@H](O)[C@]3(C)[C@H]1[C@H]2O [EURYCOMALIDE A]
- IC50: 90 µM

SMILES: CC(=O)O[C@@H]1[C@H](C)[C@]2(O)[C@@H](OC(C)=O)C(=O)O[C@@H]3C[C@H]4C(C)=CC(=O)[C@@H](O)[C@]4(C)[C@H]4[C@]1(O)OC[C@]432
- IC50: > 100 µM

SMILES: CC1=CC(=O)[C@@H](O)[C@@]2(C)[C@H]1[C@@H](O)C(=O)[C@@]1(C)[C@H]3C(=O)O[C@H]([C@@H]3C)[C@H](O)[C@@H]12
- IC50: 5 µM

SMILES: CC1=C[C@H](O)[C@@H](O)[C@@]2(C)[C@H]1[C@@H](O)C(=O)[C@@]1(C)[C@H]3C(=O)O[C@H]([C@@H]3C)[C@H](O)[C@@H]12
- IC50: 65 µM
